Results published in article PMC3144155 (Journal of medicinal chemistry, 2011).
Changes are numbered by the printed parent chain. pIC50: −log10 of the molar value.

Legend:
PME-1 [1] = target: T1, PME-1 (Mus musculus, UniProt Q8BVQ5); test: Gel-based competitive ABPP with FP-Rh, PME-1 in mouse brain soluble proteome; format: biochemical
T1 sequence (Q8BVQ5 1-386): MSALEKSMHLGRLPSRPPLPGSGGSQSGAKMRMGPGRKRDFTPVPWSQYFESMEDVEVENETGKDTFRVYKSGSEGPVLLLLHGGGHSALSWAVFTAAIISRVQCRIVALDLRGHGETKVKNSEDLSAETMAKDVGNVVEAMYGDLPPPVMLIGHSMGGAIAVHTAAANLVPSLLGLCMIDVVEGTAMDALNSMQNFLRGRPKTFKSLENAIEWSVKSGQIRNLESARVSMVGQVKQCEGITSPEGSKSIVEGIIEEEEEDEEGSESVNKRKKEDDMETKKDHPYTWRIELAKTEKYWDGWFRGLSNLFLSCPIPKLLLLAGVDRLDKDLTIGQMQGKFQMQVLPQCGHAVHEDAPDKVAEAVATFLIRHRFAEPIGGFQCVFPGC
Outline: (§1)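 Soluble proteomes diluted to 1 mg/mL in PBS (pH 7.5) and preincubated with compound or DMSO for 30 min at 25 °C. FP-rhodamine then added (2 μM final) for 45 min. Reactions quenched with reducing SDS loading buffer, separated by 10% SDS-PAGE, and serine hydrolase activity read by in-gel fluorescence scanning.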

PME-1 [2] = target: T2, PME-1 (Homo sapiens, UniProt Q9Y570); test: PME-1 IC50 by gel-based competitive ABPP in soluble proteomes; format: biochemical; settings: Table 2 series
T2 sequence (Q9Y570 2-386 limits assumed): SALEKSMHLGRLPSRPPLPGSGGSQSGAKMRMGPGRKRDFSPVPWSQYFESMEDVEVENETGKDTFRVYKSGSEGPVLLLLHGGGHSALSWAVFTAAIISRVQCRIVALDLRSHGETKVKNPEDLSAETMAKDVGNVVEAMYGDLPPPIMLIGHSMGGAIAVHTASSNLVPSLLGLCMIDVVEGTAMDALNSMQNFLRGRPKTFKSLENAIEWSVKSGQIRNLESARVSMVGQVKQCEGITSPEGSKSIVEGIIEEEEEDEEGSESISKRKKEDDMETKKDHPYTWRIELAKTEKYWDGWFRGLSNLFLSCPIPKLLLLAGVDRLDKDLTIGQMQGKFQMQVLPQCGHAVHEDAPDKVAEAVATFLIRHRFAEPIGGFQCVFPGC

[3] = system: other SHs in human cell lysates; test: Gel-based competitive ABPP, other SHs in human cell proteomes/lysates; format: biochemical; settings: human cell proteomes
Purified wild-type PME-1 = target: T3, Purified wild-type PME-1 (Homo sapiens, UniProt Q9Y570); test: Reversibility of PME-1 inhibition; format: biochemical; settings: PME-1 500 nM, compound 50 μM
T3 sequence (Q9Y570 1-386): T1 sequence (Q8BVQ5 1-386) with T42S, G114S, S123P, V150I, A167S, A168S, V268I, N269S

other SHs [4] = test: In situ gel-based competitive ABPP, other SHs in HEK 293T cells; format: cell-based, human; settings: up to 100 μM compound, 1 h
Outline: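 HEK 293T cells treated in culture with a concentration range of compound or DMSO for 1 h at 37 °C, then harvested and sonicated in PBS (pH 7.5). Soluble fraction (64,000g supernatant) diluted to 1 mg/mL and labelled with FP-rhodamine (2 μM, 45 min, 25 °C). Resolved by 10% SDS-PAGE and read by in-gel fluorescence scanning.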

PME-1 [5] = target: T4, PME-1 (Homo sapiens, UniProt Q9Y570); test: In situ competitive SILAC-ABPP; format: cell-based; settings: HEK 293T cells, 20 μM, 1 h
T4 sequence (Q9Y570 1-386): T1 sequence (Q8BVQ5 1-386) with T42S, G114S, S123P, V150I, A167S, A168S, V268I, N269S

[6] = system: 35 other SHs detected in HEK 293T cells; test: In situ competitive SILAC-ABPP; format: cell-based, human; settings: 20 μM, 1 h
Outline: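 HEK 293T cells SILAC-labelled with light or heavy Lys/Arg. Light cells given compound and heavy cells DMSO, 1 h at 37 °C. Soluble and membrane proteomes (0.5 mg each) mixed 1:1 and labelled with FP-biotin (5 μM, 1 h, 25 °C). Streptavidin enrichment, on-bead trypsin digestion, then MudPIT LC-MS/MS. Light/heavy ratios taken for SHs with ≥2 quantifiable peptides, normalised to a DMSO/DMSO control.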

[7] = system: CA-Rh or SE-Rh-labeled proteins; test: CA-Rh / SE-Rh probe labeling of soluble proteomes from treated HEK 293T cells; format: cell-based, human; settings: 100 μM, relative to DMSO-treated samples
Outline: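 Compound or DMSO added to the culture medium of HEK 293T cells at 37 °C. Cells washed, scraped, pelleted, and sonicated in ice-cold PBS (pH 7.5). Soluble fraction isolated at 64,000g for 45 min at 4 °C and diluted to 1 mg/mL. Labelled with CA-rhodamine or SE-rhodamine (5 μM, 1 h, 25 °C), resolved by reducing 10% SDS-PAGE, and scanned for in-gel fluorescence.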

PP2A methylation state = PP2A methylation state in HEK 293T cells stably overexpressing PME-1; format: cell-based, human; settings: 20 μM, 1 h
Outline: (§2)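 Compound or DMSO added to the medium of HEK 293T cells at 37 °C. Total sonicated cell extract diluted to 2 mg/mL in PBS, run on reducing 10% SDS-PAGE, and immunoblotted with demethylated-specific (4b7), methylated-specific (2A10) and total PP2A antibodies plus α-tubulin. Bands quantified by fluorescence imaging. Mean ± SEM, n = 3; compared with DMSO-treated cells.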

[8] = system: demethylated form of PP2A; test: PP2A methylation state in untransfected HEK 293T cells; format: cell-based, human; settings: 1 hour, basal PME-1
Outline: as §2

PME-1 [9] = target: T2, PME-1; settings: read-out: PME-1 IC50; cited from earlier work
other SHs [10] = format: biochemical, mouse; settings: Off-targets are defined as SHs with >50% inhibition at 50 μM; Table 1 series
Outline: as §1

Q: For `CS(=O)(=O)/C(C#N)=C/c1ccc[nH]1` [Cmpd 7, (E)-2-(methylsulfonyl)-3-(1H-pyrrol-2-yl)acrylonitrile], which “PME-1 activity (in words)” value (PME-1 [1]) is on record?
A: inactive

Q: Which “PME-1 activity (in words)” value (PME-1 [1]) does the source give for `CS(=O)(=O)/C(C#N)=C/c1ccccc1` [Cmpd 8, (E)-2-(methylsulfonyl)-3-phenylacrylonitrile] here?
A: inactive

Q: For `CS(=O)(=O)/C(C#N)=C/c1cccn1S(=O)(=O)c1c(F)c(F)c(F)c(F)c1F` [Cmpd 22, (E)-2-(methylsulfonyl)-3-(1-((perfluorophenyl)sulfonyl)-1H-pyrrol-2-yl)acrylonitrile], which “PME-1 activity (in words)” value (PME-1 [2]) is on record?
A: no activity

Q: With `CS(=O)(=O)/C(C#N)=C/c1cccn1S(=O)(=O)c1ccccc1` [Cmpd 2] as the compound, how does the “Cross-reactivity with additional SHs” value [3] read?
A: acyl-peptide hydrolase (APEH) and an unidentified 30 kDa SH

Q: With `CS(=O)(=O)C(C#N)Cc1cccn1S(=O)(=O)c1ccccc1` (centres unmarked) [Cmpd 3, 2-(methylsulfonyl)-3-(1-(phenylsulfonyl)-1H-pyrrol-2-yl)propanenitrile] as the compound, how does the “PME-1 activity (in words)” value (PME-1 [1]) read?
A: inactive

Q: Which “Recovery of enzyme activity after gel filtration” value (Purified wild-type PME-1) does the source give for `N#C/C(=C\c1cccn1S(=O)(=O)c1cccc([N+](=O)[O-])c1)S(=O)(=O)c1ccc(F)cc1` [Cmpd 28, (E)-2-(4-fluorophenylsulfonyl)-3-(1-(3-nitrophenylsulfonyl)-1H-pyrrol-2-yl)acrylonitrile] here?
A: not observed

Q: And the “Cross-reactivity with other SHs in situ” value (other SHs [4])?
A: without any observed cross-reactivity

Q: What about the “in situ inhibition of PME-1 (SILAC-ABPP)” value (PME-1 [5]) of the same compound?
A: complete in situ inhibition

Q: And the “Activity against other SHs (SILAC-ABPP)” value [6]?
A: no activity

Q: What about the “Change of intensity of CA-Rh or SE-Rh-labeled proteins” value [7] of the same compound?
A: did not alter the intensity

Q: What about the “Effect on the methylated form of PP2A” value (PP2A methylation state) of the same compound?
A: significantly increased

Q: What about the “Effect on the demethylated form of PP2A” value ([8]; 20 μM) of the same compound?
A: decreased the demethylated form of PP2A

Q: Which “PME-1 activity (in words)” value (PME-1 [1]) does the source give for `CS(=O)(=O)/C(C#N)=C/c1ccc([N+](=O)[O-])cc1` [Cmpd 9, (E)-2-(methylsulfonyl)-3-(4-nitrophenyl)acrylonitrile] here?
A: inactive

Q: Which “PME-1 activity (in words)” value (PME-1 [1]) does the source give for `CS(=O)(=O)C(=Cc1cccn1S(=O)(=O)c1ccccc1)S(C)(=O)=O` [Cmpd 16, 2-(2,2-bis(methylsulfonyl)vinyl)-1-(phenylsulfonyl)-1H-pyrrole] here?
A: did not inhibit PME-1

Q: With `N#C/C(=C\c1cccn1S(=O)(=O)c1cccc(C#N)c1)S(=O)(=O)c1ccc(F)cc1` [Cmpd 27, (E)-3-(2-(2-cyano-2-(4-fluorophenylsulfonyl)vinyl)-1H-pyrrol-1-ylsulfonyl)benzonitrile] as the compound, how does the “Effect on the methylated form of PP2A” value (PP2A methylation state) read?
A: significantly increased

Q: What does the source list for `COC(=O)N1C(=O)[C@](c2ccccc2)(C2CCCC2)N1C(=O)OC` (stereo in doubt) [Cmpd 1, reference compound]?
A: Effect on the demethylated form of PP2A ([8]; 500 nM): decreased the demethylated form of PP2A; pIC50 (PME-1 [9]): ~8.00

Q: Which “PME-1 activity (in words)” value (PME-1 [1]) does the source give for `N#CC(C#N)=Cc1cccn1S(=O)(=O)c1ccccc1` [Cmpd 17, 2-((1-(phenylsulfonyl)-1H-pyrrol-2-yl)methylene)malononitrile] here?
A: two-fold less potent

Q: What about the Off-targets (other SHs [10]) of the same compound?
A: increased activity against a 40 kDa SH

Q: For `CS(=O)(=O)/C(=C/c1cccn1S(=O)(=O)c1ccccc1)CN` [Cmpd 4, (E)-2-(methylsulfonyl)-3-(1-(phenylsulfonyl)-1H-pyrrol-2-yl)prop-2-en-1-amine], which “PME-1 activity (in words)” value (PME-1 [1]) is on record?
A: inactive
